Source: ChEMBL document CHEMBL3232844, “Synthesis and structure activity relationships of schweinfurthin indoles” (2014)

Columns and labels:
Assay type in all cases: functional
SK-OV-3 = experiment: Cytotoxicity against human SKOV3 cells
Summary of the method: (§1)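 Tested in a 60-cell-line human tumor panel screen; the read-out is growth inhibition, reported as GI50 for each cell line.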

U-251 = experiment: Cytotoxicity against human U251 cells
Summary of the method: (§2)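 Cell line run as part of the 60-cell-line screening panel; growth inhibition was reported as a GI50 for each line.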

A549 = experiment: Cytotoxicity against human A549 cells; summary of the method: as §1
SK-MEL-2 = experiment: Cytotoxicity against human SK-MEL-2 cells; summary of the method: as §1
HCC 2998 = experiment: Cytotoxicity against human HCC2998 cells; summary of the method: as §1
HL-60(TB) = experiment: Cytotoxicity against human HL-60(TB) cells
Summary of the method: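 Tested within the NCI 60-cell-line screen, with GI50 as the read-out. Values are the average of two independent experiments. The lowest concentration tested was 10 nM.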

SR = experiment: Cytotoxicity against human SR cells; summary of the method: as §2
HOP-62 = experiment: Cytotoxicity against human HOP62 cells; summary of the method: as §1
MDA-MB-468 = experiment: Cytotoxicity against human MDA-MB-468 cells; summary of the method: as §1
SNB-19 = experiment: Cytotoxicity against human SNB19 cells; summary of the method: as §1
MDA-MB-435 = experiment: Cytotoxicity against human MDA-MB-435 cells; summary of the method: as §1
[1] = Cytotoxicity against human OVCAR8 cells; summary of the method: as §1
SNB-75 = experiment: Cytotoxicity against human SNB75 cells; summary of the method: as §2
NCI-H322M = experiment: Cytotoxicity against human NCI-H322M cells; summary of the method: as §1
M14 = experiment: Cytotoxicity against human M14 cells; summary of the method: as §1
[2] = Cytotoxicity against human OVCAR4 cells; summary of the method: as §1
MOLT-4 = experiment: Cytotoxicity against human MOLT4 cells; summary of the method: as §1
[3] = Cytotoxicity against human NCI-ADR-RES cells; summary of the method: as §1
HCT-116 = experiment: Cytotoxicity against human HCT116 cells; summary of the method: as §1
KM12 = experiment: Cytotoxicity against human KM12 cells; summary of the method: as §1
SN12C = experiment: Cytotoxicity against human SN12C cells; summary of the method: as §1
[4] = Cytotoxicity against human UO31 cells; summary of the method: as §2
TK-10 = experiment: Cytotoxicity against human TK10 cells; summary of the method: as §2
CCRF-CEM = experiment: Cytotoxicity against human CCRF-CEM cells
[5] = Cytotoxicity against human OVCAR3 cells; summary of the method: as §1
NCI-H226 = experiment: Cytotoxicity against human NCI-H226 cells; summary of the method: as §1
MCF7 = experiment: Cytotoxicity against human MCF7 cells; summary of the method: as §1
ACHN = experiment: Cytotoxicity against human ACHN cells; summary of the method: as §1
PC-3 = experiment: Cytotoxicity against human PC3 cells; summary of the method: as §1
LOX IMVI = experiment: Cytotoxicity against human LOXIMVI cells; summary of the method: as §1
MDA-MB-231 = experiment: Cytotoxicity against human MDA-MB-231 cells; summary of the method: as §1
RXF 393 = experiment: Cytotoxicity against human RXF393 cells; summary of the method: as §1
786-0 = experiment: Cytotoxicity against human 786-0 cells; summary of the method: as §1
NCI-H460 = experiment: Cytotoxicity against human NCI-H460 cells; summary of the method: as §1
A498 = experiment: Cytotoxicity against human A498 cells; summary of the method: as §1
[6] = Cytotoxicity against human UACC62 cells; conditions: UACC-62, read-out: pLC50 (the source's name) (converted); summary of the method: as §2
SF-295 = experiment: Cytotoxicity against human SF295 cells; summary of the method: as §1
[7] = Cytotoxicity against human UACC257 cells; summary of the method: as §2
HT-29 = experiment: Cytotoxicity against human HT-29 cells; summary of the method: as §1
SF-268 = experiment: Cytotoxicity against human SF268 cells; summary of the method: as §1
SK-MEL-5 = experiment: Cytotoxicity against human SK-MEL-5 cells; conditions: read-out: pLC50 (the source's name) (converted); summary of the method: as §1
BT-549 = experiment: Cytotoxicity against human BT549 cells; summary of the method: as §1
CAKI-1 = experiment: Cytotoxicity against human Caki1 cells; summary of the method: as §1
[8] = read-out: pLC50 (the source's name) (converted)

SMILES: COc1cc(/C=C/c2cc(O)c3c(c2)C[C@@H]2C(C)(C)[C@H](O)CC[C@@]2(C)O3)cc2c1ccn2C
- LC50 (SK-OV-3): 89.1 µM
- TGI (SK-OV-3; read-out: pTGI (converted)): 35.5 µM
- GI50 (U-251): 0.141 µM
- CC50 (U-251; [8]): 43.7 µM
- TGI (U-251; read-out: pTGI (converted)): 15.5 µM
- GI50 (A549): 9.55 µM
- CC50 (A549; [8]): 58.9 µM
- TGI (A549; read-out: pTGI (converted)): 23.4 µM
- GI50 (SK-MEL-2): 2.29 µM
- CC50 (SK-MEL-2; [8]): 43.7 µM
- TGI (SK-MEL-2; read-out: pTGI (converted)): 17 µM
- GI50 (HCC 2998): 0.214 µM
- CC50 (HCC 2998; [8]): 45.7 µM
- TGI (HCC 2998; read-out: pTGI (converted)): 18.6 µM
- GI50 (HL-60(TB)): 0.0447 µM
- CC50 (HL-60(TB); [8]): 89.1 µM
- TGI (HL-60(TB); read-out: pTGI (converted)): 16.6 µM
- GI50 (SR): 0.0759 µM
- CC50 (SR; [8]): 89.1 µM
- TGI (SR; read-out: pTGI (converted)): 39.8 µM
- GI50 (HOP-62): 0.0759 µM
- CC50 (HOP-62; [8]): 26.9 µM
- TGI (HOP-62; read-out: pTGI (converted)): 4.68 µM
- GI50 (MDA-MB-468): 0.871 µM
- LC50 (MDA-MB-468): 46.8 µM
- TGI (MDA-MB-468; read-out: pTGI (converted)): 15.1 µM
- GI50 (SNB-19): 0.0141 µM
- CC50 (SNB-19; [8]): 41.7 µM
- TGI (SNB-19; read-out: pTGI (converted)): 13.8 µM
- GI50 (MDA-MB-435): 0.389 µM
- CC50 (MDA-MB-435; [8]): 61.7 µM
- TGI (MDA-MB-435; read-out: pTGI (converted)): 9.12 µM
- GI50 ([1]; OVCAR-8): 4.27 µM
- CC50 ([1]; OVCAR-8, read-out: pLC50 (the source's name) (converted)): 89.1 µM
- TGI ([1]; OVCAR-8, read-out: pTGI (converted)): 39.8 µM
- GI50 (SNB-75): 0.0525 µM
- CC50 (SNB-75; [8]): 35.5 µM
- TGI (SNB-75; read-out: pTGI (converted)): 5.37 µM
- GI50 (NCI-H322M): 13.2 µM
- CC50 (NCI-H322M; [8]): 60.3 µM
- TGI (NCI-H322M; read-out: pTGI (converted)): 28.2 µM
- GI50 (M14): 0.759 µM
- CC50 (M14; [8]): 7.08 µM
- TGI (M14; read-out: pTGI (converted)): 1.26 µM
- GI50 ([2]; OVCAR-4): 8.51 µM
- CC50 ([2]; OVCAR-4, read-out: pLC50 (the source's name) (converted)): 56.2 µM
- TGI ([2]; OVCAR-4, read-out: pTGI (converted)): 24 µM
- GI50 (MOLT-4): 0.0389 µM
- CC50 (MOLT-4; [8]): 89.1 µM
- TGI (MOLT-4; read-out: pTGI (converted)): 14.8 µM
- GI50 [3]: 9.55 µM
- CC50 [3, 8]: 89.1 µM
- TGI ([3]; read-out: pTGI (converted)): 46.8 µM
- GI50 (HCT-116): 0.407 µM
- CC50 (HCT-116; [8]): 35.5 µM
- TGI (HCT-116; read-out: pTGI (converted)): 13.5 µM
- GI50 (KM12): 0.295 µM
- CC50 (KM12; [8]): 44.7 µM
- TGI (KM12; read-out: pTGI (converted)): 18.6 µM
- GI50 (SN12C): 10.5 µM
- LC50 (SN12C): 52.5 µM
- TGI (SN12C; read-out: pTGI (converted)): 23.4 µM
- GI50 ([4]; UO-31): 0.0813 µM
- LC50 ([4]; UO-31): 32.4 µM
- TGI ([4]; UO-31, read-out: pTGI (converted)): 2.95 µM
- GI50 (TK-10): 9.77 µM
- LC50 (TK-10): 63.1 µM
- TGI (TK-10; read-out: pTGI (converted)): 25.1 µM
- GI50 (CCRF-CEM): 0.0537 µM
- CC50 (CCRF-CEM; [8]): 89.1 µM
- TGI (CCRF-CEM; read-out: pTGI (converted)): 12.3 µM
- GI50 ([5]; OVCAR-3): 10.2 µM
- CC50 ([5]; OVCAR-3, read-out: pLC50 (the source's name) (converted)): 53.7 µM
- TGI ([5]; OVCAR-3, read-out: pTGI (converted)): 24 µM
- GI50 (NCI-H226): 16.2 µM
- CC50 (NCI-H226; [8]): 89.1 µM
- TGI (NCI-H226; read-out: pTGI (converted)): 60.3 µM
- GI50 (MCF7): 0.661 µM
- LC50 (MCF7): 50.1 µM
- TGI (MCF7; read-out: pTGI (converted)): 12.3 µM
- GI50 (ACHN): 1.23 µM
- LC50 (concentration killing 50% of cells) (ACHN): 50.1 µM
- TGI (ACHN; read-out: pTGI (converted)): 17.8 µM
- GI50 (PC-3): 0.741 µM
- LC50 (PC-3): 89.1 µM
- TGI (PC-3; read-out: pTGI (converted)): 38 µM
- GI50 (LOX IMVI): 0.123 µM
- CC50 (LOX IMVI; [8]): 26.9 µM
- TGI (LOX IMVI; read-out: pTGI (converted)): 4.57 µM
- GI50 (MDA-MB-231): 3.89 µM
- LC50 (MDA-MB-231): 51.3 µM
- TGI (MDA-MB-231; read-out: pTGI (converted)): 19.1 µM
- GI50 (RXF 393): 0.00891 µM
- LC50 (RXF 393): 27.5 µM
- TGI (RXF 393; read-out: pTGI (converted)): 1.58 µM
- GI50 (786-0): 0.0275 µM
- LC50 (concentration killing 50% of cells) (786-0): 7.94 µM
- TGI (786-0; read-out: pTGI (converted)): 1.7 µM
- GI50 (NCI-H460): 0.309 µM
- CC50 (NCI-H460; [8]): 89.1 µM
- TGI (NCI-H460; read-out: pTGI (converted)): 23.4 µM
- GI50 (A498): 0.0437 µM
- CC50 (A498; [8]): 53.7 µM
- TGI (A498; read-out: pTGI (converted)): 9.33 µM
- CC50 [6]: 21.4 µM
- GI50 (SF-295; read-out: GI50): < 0.012 µM
- GI50 (SF-295; read-out: pGI50 (converted)): 0.0209 µM
- CC50 (SF-295; [8]): 1.95 µM
- TGI (SF-295; read-out: pTGI (converted)): 0.0437 µM
- GI50 ([7]; UACC-257): 0.0389 µM
- CC50 ([7]; UACC-257, read-out: pLC50 (the source's name) (converted)): 64.6 µM
- TGI ([7]; UACC-257, read-out: pTGI (converted)): 25.1 µM
- GI50 (HT-29): 6.03 µM
- CC50 (HT-29; [8]): 41.7 µM
- TGI (HT-29; read-out: pTGI (converted)): 15.1 µM
- GI50 (SF-268): 0.0129 µM
- CC50 (SF-268; [8]): 69.2 µM
- TGI (SF-268; read-out: pTGI (converted)): 24 µM
- CC50 (SK-MEL-5): 12 µM
- GI50 (BT-549): 0.138 µM
- CC50 (BT-549; [8]): 52.5 µM
- TGI (BT-549; read-out: pTGI (converted)): 20.4 µM
- GI50 (CAKI-1): 0.479 µM
- LC50 (CAKI-1): 89.1 µM
- TGI (CAKI-1; read-out: pTGI (converted)): 9.12 µM
